Assay results reported in ChEMBL document CHEMBL1122660 (J Med Chem, 1984).

Tests used:
P388 [1] = experiment: Maximum percent T/C (antitumor activity) against P388 leukemia cells; format: functional, Mus musculus
P388 [2] = experiment: Ratio of optimal dose (OD) and minimum effective dose (MED) required for antitumor activity in mice bearing P-388 lymphocytic leukemia; format: functional, Mus musculus
P388 [3] = experiment: Maximum percent T/C (antitumor activity) against P388 leukemia cells for Mitomycin C; format: functional, Mus musculus
P388 [4] = experiment: Optimum dose (mg/kg) against P388 leukemic cells; format: functional, Mus musculus
P388 [5] = experiment: Minimum effective dose against P388 leukemic cells; format: functional; settings: Mus musculus, read-out: MED
Mus musculus [6] = species: Mus musculus; experiment: Percentage change in WBC at optimum dose on day 3; format: functional
[7] = Distribution between 1-octanol and water containing phosphate buffer at pH 7.4; format: physicochemical; settings: 1-octanol/water containing phosphate buffer
[8] = Partition coefficient between 1-octanol and water containing phosphate buffer at pH 7.4; format: physicochemical; settings: 1-octanol/water containing phosphate buffer
Mus musculus [9] = species: Mus musculus; experiment: Maximum percent T/C (antitumor activity) against P388 leukemia cells for Mitomycin C. The number of 30-day survivors is given in the parenthesis.; format: functional
Mus musculus [10] = species: Mus musculus; experiment: Maximum percent T/C (antitumor activity) against P388 leukemia cells for the compound. The number of 30-day survivors is given in the parenthesis.; format: functional
Mus musculus [11] = experiment: Evaluated for antitumor activity against B-16 melanoma in mice at a dose 4 mg/kg day, ip, on days 1, 4, and 7 against B-16 Melanoma cell; format: functional
Procedure, shortened: (§1)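 B-16 melanoma in mice, run at Bristol Laboratories by standard NCI protocols. Compound given ip on days 1, 4 and 7 in Me2SO + buffered saline vehicle; ten mice per dose. Read-outs per dose: %T/C, number of survivors, and weight change.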

Mus musculus [12] = experiment: Evaluated for antitumor activity against B-16 melanoma in mice aat a dose 2 mg/kg day, ip,on days 1, 4, and 7 against B-16 Melanoma cell; format: functional
Mus musculus [13] = experiment: Evaluated for antitumor activity against B-16 melanoma in mice at a dose 8 mg/kg day, ip, on days 1, 4, and 7 against B-16 Melanoma cell; format: functional
Mus musculus [14] = experiment: Evaluated for antitumor activity against B-16 melanoma in mice at a dose 6 mg/kg day, ip, on days 1, 4, and 7 against B-16 Melanoma cell; format: functional
Mus musculus [15] = experiment: Evaluated for antitumor activity against B-16 melanoma in mice at a dose 2 mg/kg day, ip, on days 1, 4, and 7 against B-16 Melanoma cell; format: functional; procedure, shortened: as §1
Mus musculus [16] = experiment: Evaluated for antitumor activity against B-16 melanoma in mice at a dose 5 mg/kg day, ip, on days 1, 4, and 7 against B-16 Melanoma cell; format: functional
Mus musculus [17] = experiment: Evaluated for antitumor activity against B-16 melanoma in mice aat a dose 3 mg/kg day, ip,on days 1, 4, and 7 against B-16 Melanoma cell; format: functional
Mus musculus [18] = experiment: Evaluated for antitumor activity against B-16 melanoma in mice at a dose 5 mg/kg day, ip, on days 1, 4, and 7 against B-16 Melanoma cell *-Tumors survivors on day 62; format: functional
Mus musculus [19] = experiment: Evaluated for antitumor activity against B-16 melanoma in mice at a dose 3 mg/kg day, ip, on days 1, 4, and 7 against B-16 Melanoma cell *-Tumors survivors on day 62; format: functional
Mus musculus [20] = experiment: Evaluated for antitumor activity against B-16 melanoma in mice at a dose 3 mg/kg day, ip, on days 1, 4, and 7 against B-16 Melanoma cell; format: functional; procedure, shortened: as §1
Mus musculus [21] = experiment: Evaluated for antitumor activity against B-16 melanoma in mice at a dose 12 mg/kg day, ip, on days 1, 4, and 7 against B-16 Melanoma cell; format: functional
Mus musculus [22] = experiment: Evaluated for antitumor activity against B-16 melanoma in mice aat a dose 1 mg/kg day, ip,on days 1, 4, and 7 against B-16 Melanoma cell; format: functional; procedure, shortened: as §1
Mus musculus [23] = experiment: Evaluated for antitumor activity against B-16 melanoma in mice at a dose 1 mg/kg day, ip, on days 1, 4, and 7 against B-16 Melanoma cell *-Tumors survivors on day 62; format: functional
Mus musculus [24] = experiment: Evaluated for antitumor activity against B-16 melanoma in mice at a dose 2 mg/kg day, ip, on days 1, 4, and 7 against B-16 Melanoma cell *-Tumors survivors on day 62; format: functional
Mus musculus [25] = experiment: Evaluated for antitumor activity against B-16 melanoma in mice at a dose 4 mg/kg day, ip, on days 1, 4, and 7 against B-16 Melanoma cell *-Tumors survivors on day 62; format: functional
Mus musculus [26] = species: Mus musculus; experiment: Maximum percent T/C (antitumor activity) against P388 leukemia cells for the compound; 144-325; format: functional
Mus musculus [27] = experiment: Evaluated for antitumor activity against B-16 melanoma in mice at a dose 1 mg/kg day, ip, on days 1, 4, and 7 against B-16 Melanoma cell; format: functional; procedure, shortened: as §1

SMILES	T/C (P388 [1])	Therapeutic ratio (P388 [2])	T/C (P388 [3])	OD (P388 [4])	minimal effective dose (P388 [5])	Change (Mus musculus [6])	logD [7]	logD [8]	further results
COC12[C@@H]3N[C@@H]3CN1C1=C(C(=O)C(Nc3nnc(C)s3)=C(C)C1=O)[C@@H]2COC(N)=O (some centres not stated)	222%	32	267%	25.6 mg/kg	0.8 mg/kg	-32%	–	–	–
COC12[C@@H]3N[C@@H]3CN1c1c(O)c(C)c(/N=C3/C=CC(=N)N=C3)c(O)c1[C@@H]2COC(N)=O (some centres not stated)	277%	32	206%	12.8 mg/kg	0.4 mg/kg	–	-0.32	–	–
COC12[C@@H]3N[C@@H]3CN1C1=C(C(=O)C(Nc3ccc(C)cc3)=C(C)C1=O)[C@@H]2COC(N)=O (some centres not stated)	206%	32	200%	–	–	-37%	–	1.86	–
COC12[C@@H]3N[C@@H]3CN1C1=C(C(=O)C(N=C3C=CC(=Nc4c(C)c(O)c5c(c4O)[C@H](COC(N)=O)C4(OC)[C@@H]6N[C@@H]6CN54)C=C3)=C(C)C1=O)[C@@H]2COC(N)=O (some centres not stated)	161%	8	–	25.6 mg/kg	1.6 mg/kg	–	–	–	T/C (Mus musculus [9]): 250%
COC12[C@@H]3N[C@@H]3CN1C1=C(C(=O)C(Nc3nc(C)cs3)=C(C)C1=O)[C@@H]2COC(N)=O (some centres not stated)	172%	16	224%	6.4 mg/kg	0.4 mg/kg	–	1.16	–	–
COc1ccc(NC2=C(C)C(=O)C3=C(C2=O)[C@H](COC(N)=O)C2(OC)[C@@H]4N[C@@H]4CN32)cc1 (some centres not stated)	–	16	–	12.8 mg/kg	–	-76%	–	1.28	T/C (Mus musculus [9]): 268%; T/C (Mus musculus [10]): 316%
COc1ccc(NC2=C(C)C(=O)C3=C(C2=O)[C@H](COC(N)=O)C2(OC)[C@@H]4N[C@@H]4CN32)cc1OC (some centres not stated)	–	64	278%	12.8 mg/kg	0.2 mg/kg	–	–	–	Average weight gain (Mus musculus [11]): -0.6 g; T/C (Mus musculus [11]): 252%; Average weight gain (Mus musculus [12]): -1.3 g; Average weight gain (Mus musculus [13]): 0.9 g; T/C (Mus musculus [13]): 227%; T/C (Mus musculus [10]): >333%; Average weight gain (Mus musculus [14]): 0.6 g; T/C (Mus musculus [14]): 263%; T/C (Mus musculus [15]): 180%
COC12[C@@H]3N[C@@H]3CN1c1c(O)c(C)c(/N=C3/C=CN=N3)c(O)c1[C@@H]2COC(N)=O (some centres not stated)	–	–	161%	25.6 mg/kg	0.8 mg/kg	-15%	–	–	T/C (Mus musculus [10]): 333%
COc1ccc(NC2=C(C)C(=O)C3=C(C2=O)[C@H](COC(N)=O)C2(OC)[C@@H]4N[C@@H]4CN32)cn1 (some centres not stated)	211%	32	233%	6.4 mg/kg	0.2 mg/kg	-45%	0.59	–	–
COC12[C@@H]3N[C@@H]3CN1C1=C(C(=O)C(Nc3ccc(Cl)cc3)=C(C)C1=O)[C@@H]2COC(N)=O (some centres not stated)	144%	4	–	25.6 mg/kg	6.4 mg/kg	–	–	2.01	T/C (Mus musculus [9]): 250%
COC12[C@@H]3N[C@@H]3CN1C1=C(C(=O)C(Nc3cccnc3)=C(C)C1=O)[C@@H]2COC(N)=O (some centres not stated)	211%	16	198%	3.2 mg/kg	0.2 mg/kg	-33%	0.52	–	–
COC12[C@@H]3N[C@@H]3CN1c1c(O)c(C)c(N=C3C=CC(=O)C=C3)c(O)c1[C@@H]2COC(N)=O (some centres not stated)	>300%	128	144%	25.6 mg/kg	0.2 mg/kg	-27%	–	0.63	–
COC12[C@@H]3N[C@@H]3CN1C1=C(C(=O)C(Nc3nccs3)=C(C)C1=O)[C@@H]2COC(N)=O (some centres not stated)	194%	32	281%	6.4 mg/kg	0.4 mg/kg	-22%	0.62	–	–
COC12[C@@H]3N[C@@H]3CN1C1=C(C(=O)C(Nc3cc(C)ns3)=C(C)C1=O)[C@@H]2COC(N)=O (some centres not stated)	169%	32	325%	25.6 mg/kg	–	–	-0.3	–	–
COC12[C@@H]3N[C@@H]3CN1C1=C(C(=O)C(Nc3nc4cc(Cl)ccc4o3)=C(C)C1=O)[C@@H]2COC(N)=O (some centres not stated)	178%	16	267%	25.6 mg/kg	1.6 mg/kg	-33%	–	–	–
COC12[C@@H]3N[C@@H]3CN1C1=C(C(=O)C(Nc3cccc(N)c3)=C(C)C1=O)[C@@H]2COC(N)=O (some centres not stated)	222%	>8	200%	1.6 mg/kg	< 0.2 mg/kg	-17%	–	0.07	–
[H][C@@]12CN3c4c(O)c(C)c(/N=C5C=C/C(=N\CC(=O)O)C=C/5)c(O)c4[C@H](COC(N)=O)C3(OC)[C@]1([H])N2 (some centres not stated)	–	32	–	25.6 mg/kg	0.8 mg/kg	–	–	-0.78	T/C (Mus musculus [9]): 294%; T/C (Mus musculus [10]): 322%
COC12[C@@H]3N[C@@H]3CN1c1c(O)c(C)c(N=C3C=CC(=N)C=C3)c(O)c1[C@@H]2COC(N)=O (some centres not stated)	–	>64	–	12.8 mg/kg	< 0.2 mg/kg	-64%	–	0.07	T/C (Mus musculus [9]): 250%; T/C (Mus musculus [10]): >337%
COC12[C@@H]3N[C@@H]3CN1C1=C(C(=O)C(Nc3nc(C)c(C)s3)=C(C)C1=O)[C@@H]2COC(N)=O (some centres not stated)	188%	128	219%	25.6 mg/kg	0.2 mg/kg	–	1.29	–	–
[H][C@@]12CN3c4c(O)c(C)c(/N=C5C=C/C(=N\C(C)=O)C=C/5)c(O)c4[C@H](COC(N)=O)C3(OC)[C@]1([H])N2 (some centres not stated)	–	128	200%	25.6 mg/kg	0.2 mg/kg	-40%	–	0.33	Average weight gain (Mus musculus [16]): 0.8 g; T/C (Mus musculus [16]): 185%; Average weight gain (Mus musculus [17]): 1.4 g; Average weight gain (Mus musculus [13]): 0.3 g; T/C (Mus musculus [13]): 207%; T/C (Mus musculus [10]): >333%; Cures (Mus musculus [18]): 0; Cures (Mus musculus [19]): 0; T/C (Mus musculus [20]): 155%; Average weight gain (Mus musculus [21]): -1.3 g; T/C (Mus musculus [21]): 175%
CO[C@@]12[C@H](COC(N)=O)C3=C(C(=O)C(C)=C(N)C3=O)N1C[C@@H]1N[C@@H]12 [MITOMYCIN]	–	–	–	3.2 mg/kg	0.2 mg/kg	-42%	–	–	Average weight gain (Mus musculus [11]): -0.1; T/C (Mus musculus [11]): 200%; Average weight gain (Mus musculus [22]): 0.2 g; Cures (Mus musculus [23]): 0; Cures (Mus musculus [24]): 0; Cures (Mus musculus [25]): 0; Average weight gain (Mus musculus [15]): 0.5 g; T/C (Mus musculus [15]): 152%; Cures (Mus musculus [19]): 0; T/C (Mus musculus [26]): 144%; T/C (Mus musculus [27]): 155%; Average weight gain (Mus musculus [20]): -0.1 g; T/C (Mus musculus [20]): 165%
COC12[C@@H]3N[C@@H]3CN1c1c(O)c(C)c(/N=C3\C=CC(=O)C=C3C)c(O)c1[C@@H]2COC(N)=O (some centres not stated)	244%	64	200%	25.6 mg/kg	0.4 mg/kg	-34%	–	–	–
